Results reported in ChEMBL document CHEMBL4325822, “Discovery of a tetrazolyl β-carboline with in vitro and in vivo osteoprotective activity under estrogen-deficient conditions” (Medchemcomm, 2018).
Calls of active or inactive are those of the source. No cut-off for these calls is given here.

Experiments:
[1] = test system: Calvarial osteoblast; assay: Osteogenic activity in Sprague-Dawley rat calvarial osteoblasts assessed as mineralized nodule formation at 100 pM after 21 days by alizarin red-S staining based light microscopic method; assay type: functional, cell-based
Procedure, shortened: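 Osteoblasts at 10,000–15,000 cells/cm² in duplicate plates, 21 days in differentiation medium, medium changed every 48 h. Cells fixed in 4% PFA, stained with alizarin red-S (40 mM, pH 4.5, 30 min) and photographed. Stain extracted with 10% acetic acid, pH brought to 4.5 with ammonium hydroxide, read at 405 nm, normalized to cell number.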

[2] = test system: Rattus norvegicus; assay: Antiosteoporotic activity in Sprague-Dawley rat model of OVX-induced bone loss assessed as increase in serum PINP level at 1 to 5 mg/kg, po via gavage for 12 weeks by ELISA; assay type: functional, organism-based
Procedure, shortened: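 Ovariectomy model as above: 12 weeks of osteopenia, then 12 weeks of daily gavage or subcutaneous estradiol. Serum was separated at autopsy, and CTX and PINP were measured by ELISA kits.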

[3] = test system: Rattus norvegicus; assay: Upregulation of type-1 collagen mRNA expression in femur bone of Sprague-Dawley rat model of OVX-induced bone loss at 1 to 5 mg/kg, po via gavage for 12 weeks by qPCR analysis; assay type: functional, organism-based
Procedure, shortened: (§1)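 Ovariectomized female SD rats, osteopenic after 12 weeks, dosed orally once daily for 12 weeks (1.0 or 5.0 mg·kg⁻¹·day⁻¹, 1% gum acacia vehicle); sham and OVX vehicle groups included. Femurs collected at sacrifice for qRT-PCR, analysed by the ΔΔCT method.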

[4] = test system: Calvarial osteoblast; assay: Antioxidant activity in Sprague-Dawley rat calvarial osteoblasts assessed as inhibition of TNFalpha-induced intracellular ROS production at 100 pM after 24 hrs by DCFH-DA staining based fluorescence assay; assay type: functional, cell-based
Procedure, shortened: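 Primary rat calvarial osteoblasts were treated 24 h, then washed twice with serum-free medium. DCFH-DA (10 µg·mL⁻¹) was added in medium with 2% serum, followed by 30 min in the dark. Fluorescence was read at Ex 485/Em 535 nm.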

[5] = test system: Rattus norvegicus; assay: Upregulation of OCN mRNA expression in femur bone of Sprague-Dawley rat model of OVX-induced bone loss at 1 to 5 mg/kg, po via gavage for 12 weeks by qPCR analysis; assay type: functional, organism-based; procedure, shortened: as §1
[6] = Antioxidant activity assessed as DPPH radical scavenging activity at 500 ug/ml after 30 mins by spectrophotometric method relative to control; assay type: functional
Procedure, shortened: (§2)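 The compound was serially diluted from 1000 to 1.95 µg·ml⁻¹ and mixed 1:1 with DPPH in methanol. After 30 min at room temperature, absorbance was read at 517 nm. Scavenging (%) = [(Abc − Abs)/Abc] × 100, where Abc is DPPH without compound.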

[7] = Induction of osteoblast differentiation in Sprague-Dawley rat calvarial osteoblasts assessed as alkaline phosphatase activity at 100 pM after 48 hrs using PNPP as substrate by spectrophotometric method relative to control; assay type: functional
Procedure, shortened: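 Calvarial osteoblasts at 2 × 10³ cells/well. Treated 48 h with varied concentrations in differentiation medium (5% charcoal-treated FBS, 10 mM β-glycerophosphate, 50 µg·mL⁻¹ ascorbic acid). Total ALP read with PNPP substrate at 405 nm. Cell-free wells check for compound interference with substrate or absorbance.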

[8] = Antioxidant activity assessed as DPPH radical scavenging activity at 1000 ug/ml after 30 mins by spectrophotometric method relative to control; assay type: functional; procedure, shortened: as §2
[9] = test system: Calvarial osteoblast; assay: Cytotoxicity against Sprague-Dawley rat calvarial osteoblasts assessed as reduction in cell viability at 0.000001 to 1 uM after 48 hrs by MTT assay; assay type: cell-based
Procedure, shortened: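 Osteoblasts came from pooled calvaria of 1-2-day-old Sprague-Dawley pups, isolated by sequential dispase/collagenase digestion. Cells were exposed to compound at 1 pM to 1 µM for 48 h, and viability was measured by MTT.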

[10] = test system: Calvarial osteoblast; assay: Increase in BMP2 protein expression in Sprague-Dawley rat calvarial osteoblasts at 100 pM after 48 hrs by Western blot analysis; assay type: functional, cell-based
Procedure, shortened: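 Rat calvarial osteoblasts at 60-70% confluence were treated 48 h. Whole-cell lysates were blotted, blocked in 5% milk, and probed with primary antibody overnight at 4 °C, then with HRP secondary and ECL detection. Densitometry was normalized to β-actin; fold change versus untreated cells, three independent experiments, mean ± SEM.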

[11] = test system: Rattus norvegicus; assay: Antiosteoporotic activity in Sprague-Dawley rat model of OVX-induced bone loss assessed as mineral apposition rate at 5 mg/kg, po via gavage for 12 weeks by microcomputed tomographic analysis (reference value: 0.169 +/- 0.004 umeter/day); assay type: functional
Procedure, shortened: (§3)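 Female Sprague-Dawley rats, 10-12 weeks old, ten per group, were ovariectomized and left 12 weeks for osteopenia. They were then dosed once daily by oral gavage for 12 weeks in 1% gum acacia vehicle. The estradiol arm received 100 µg·kg⁻¹ subcutaneously five days a week. Tetracycline and calcein were given intraperitoneally at 20 mg·kg⁻¹ each. Femur cross-sections (50 µm) were imaged by fluorescence microscopy for MAR and BFR.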

[12] = test system: Rattus norvegicus; assay: Antiosteoporotic activity in Sprague-Dawley rat model of OVX-induced bone loss assessed as protection against microarchitectural deterioration by measuring trabecular number at 1 mg/kg, po via gavage for 12 weeks by microcomputed tomographic analysis (reference value: 0.56 +/- 0.06 /millimeter); assay type: functional
Procedure, shortened: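 Adult female Sprague-Dawley rats were ovariectomized and left 12 weeks to become osteopenic. They then received 12 weeks of once-daily oral gavage (1% gum acacia vehicle) or subcutaneous estradiol, five days a week. Femurs were collected at sacrifice and scanned by micro-CT for BMD and trabecular microarchitecture. Ten rats per group; mean ± SEM.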

[13] = test system: Rattus norvegicus; assay: Antiosteoporotic activity in Sprague-Dawley rat model of OVX-induced bone loss assessed as bone formation rate at 1 mg/kg, po via gavage for 12 weeks by microcomputed tomographic analysis (reference value: 0.171 +/- 0.005 um3/um2/day); assay type: functional; procedure, shortened: as §3
[14] = test system: Rattus norvegicus; assay: Antiosteoporotic activity in Sprague-Dawley rat model of OVX-induced bone loss assessed as bone formation rate at 5 mg/kg, po via gavage for 12 weeks by microcomputed tomographic analysis (reference value: 0.171 +/- 0.005 um3/um2/day); assay type: functional; procedure, shortened: as §3
[15] = test system: Rattus norvegicus; assay: Upregulation of BMP2 mRNA expression in femur bone of Sprague-Dawley rat model of OVX-induced bone loss at 1 to 5 mg/kg, po via gavage for 12 weeks by qPCR analysis; assay type: functional, organism-based; procedure, shortened: as §1
[16] = Toxicity in Sprague-Dawley rat model of OVX-induced bone loss assessed as total uterine area at 5 mg/kg, po via gavage for 12 weeks (reference value: 0.11 +/- 0.003 mm2); assay type: organism-based; details: in vivo, 2016 h
[17] = test system: Rattus norvegicus; assay: Antiosteoporotic activity in Sprague-Dawley rat model of OVX-induced bone loss assessed as increase in femoral bone strength by measuring energy at 1 mg/kg, po via gavage for 12 weeks by 3 point bending test (reference value: 46.27 +/- 4.36 mJ); assay type: functional
[18] = test system: Rattus norvegicus; assay: Antiosteoporotic activity in Sprague-Dawley rat model of OVX-induced bone loss assessed as increase in femoral bone strength by measuring energy at 5 mg/kg, po via gavage for 12 weeks by 3 point bending test (reference value: 46.27 +/- 4.36 mJ); assay type: functional
[19] = test system: Rattus norvegicus; assay: Antiosteoporotic activity in Sprague-Dawley rat model of OVX-induced bone loss assessed as increase in femoral bone strength by measuring stiffness at 5 mg/kg, po via gavage for 12 weeks by 3 point bending test (reference value: 122.07 +/- 12.18 N/mm); assay type: functional

CCOC(=O)c1cc2c([nH]c3ccccc32)c(C(c2nnnn2C(C)(C)C)N2CCN(C)CC2)n1 (centres undefined)
Activity [1]: Active | Activity [2]: Active | Activity [3]: Active | inhibition [4]: Active | Activity [5]: Active | Activity [6]: 43.5% | Emax at 0.0001 µM [7]: 89% | Activity [8]: 47.8% | Activity [9]: Non-Toxic | Activity [10]: Active | Activity [11]: 0.92 micrometer/day | Activity [12]: 1.34 /millimeter | Activity [13]: 1.032 um3/um2/day | Activity [14]: 0.98 um3/um2/day | Activity [15]: Active | Activity [16]: 0.13 mm2 | Activity [17]: 70.55 mJ | Activity [18]: 60.87 mJ | Activity [19]: 146.6 N/mm
